Laboratory results as given in ChEMBL document CHEMBL1687778, “Genetic determinants involved in the susceptibility of Pseudomonas aeruginosa to beta-lactam antibiotics” (2010).
Converted amounts (≈) assume the structure as drawn.

Key:
Assay type in all cases: functional
Pseudomonas aeruginosa [1] = test: Antimicrobial activity against Pseudomonas aeruginosa PA14 PA3667 harboring mutation in putative cysteine sulfinate desulfinase by Etest method
Outline: (§1)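 Etest MIC. Overnight LB cultures at 37°C were diluted in sterile 0.85% NaCl to about 1 × 10^7 CFU/ml. 100 µl was spread on Mueller-Hinton agar, one strip was placed per plate, and plates were incubated at 37°C for 18 h. Equal cell numbers were seeded per plate, and results were verified in triplicate. PA14 wild type was included in each set as a susceptibility control.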

Pseudomonas aeruginosa [2] = test: Antimicrobial activity against Pseudomonas aeruginosa PA14 PA5000 harboring wapR mutant gene by Etest method; outline: as §1
Pseudomonas aeruginosa [3] = test: Antimicrobial activity against Pseudomonas aeruginosa PA14 PA5288 harboring glnK mutant gene by Etest method; outline: as §1
Pseudomonas aeruginosa [4] = test: Antimicrobial activity against Pseudomonas aeruginosa PA14 PA0766 harboring mucD mutant gene by Etest method
Outline: (§2)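 Overnight LB cultures (37°C) diluted in sterile 0.85% NaCl to about 1 × 10^7 CFU/ml. 100 µl spread on Mueller-Hinton agar, one Etest strip per plate, 18 h at 37°C. Ceftazidime, imipenem and meropenem tested. Wild-type PA14 plate included in each set. Each mutant verified in triplicate.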

Pseudomonas aeruginosa [5] = test: Antimicrobial activity against Pseudomonas aeruginosa PA14 PA4745 harboring nusA mutant gene by Etest method; outline: as §1
Pseudomonas aeruginosa [6] = test: Antimicrobial activity against Pseudomonas aeruginosa PA14 PA14_15600 harboring mutation in conserved hypothetical protein by Etest method; outline: as §2
Pseudomonas aeruginosa [7] = test: Antimicrobial activity against Pseudomonas aeruginosa PA14 PA5130 harboring mutation in putative rhodanese-like domain protein by Etest method; outline: as §1
Pseudomonas aeruginosa [8] = test: Antimicrobial activity against Pseudomonas aeruginosa PA14 PA3620 harboring mutS mutant gene by Etest method; outline: as §1
Pseudomonas aeruginosa [9] = test: Antimicrobial activity against Pseudomonas aeruginosa PA14 PA2615 harboring ftsK mutant gene by Etest method; outline: as §2
Pseudomonas aeruginosa [10] = test: Antimicrobial activity against Pseudomonas aeruginosa PA14 PA3050 harboring pyrD mutant gene by Etest method; outline: as §2
Pseudomonas aeruginosa [11] = test: Antimicrobial activity against Pseudomonas aeruginosa PA14 PA1553 harboring mutation in putative cytochrome c oxidase, cbb3 type, subunit II by Etest method; outline: as §2
Pseudomonas aeruginosa [12] = test: Antimicrobial activity against Pseudomonas aeruginosa PA14 PA0958 harboring oprD mutant gene by Etest method; outline: as §2
Pseudomonas aeruginosa [13] = test: Antimicrobial activity against Pseudomonas aeruginosa PA14 PA0011 harboring mutation in putative 2-OH-lauroyltransferase by Etest method; outline: as §2
Pseudomonas aeruginosa [14] = test: Antimicrobial activity against Pseudomonas aeruginosa PA14 PA5366 harboring pstB mutant gene by Etest method; outline: as §1
Pseudomonas aeruginosa [15] = test: Antimicrobial activity against Pseudomonas aeruginosa PA14 PA14_07490/07510 harboring mutation in intergenic region by Etest method; outline: as §2
Pseudomonas aeruginosa [16] = test: Antimicrobial activity against Pseudomonas aeruginosa PA14 PA0479 harboring mutation in putative transcriptional regulator, LysR family by Etest method; outline: as §2
Pseudomonas aeruginosa [17] = test: Antimicrobial activity against Pseudomonas aeruginosa PA14 PA2970 harboring rpmF mutant gene by Etest method; outline: as §2
Pseudomonas aeruginosa [18] = test: Antimicrobial activity against Pseudomonas aeruginosa PA14 PA14_23420 harboring mutation in putative zinc-binding dehydrogenase by Etest method; outline: as §2
Pseudomonas aeruginosa [19] = test: Antimicrobial activity against Pseudomonas aeruginosa PA14 PA4269 harboring rpoC mutant gene by Etest method; outline: as §1
Pseudomonas aeruginosa [20] = test: Antimicrobial activity against Pseudomonas aeruginosa PA14 PA5002 harboring mutation in hypothetical protein by Etest method; outline: as §1
Pseudomonas aeruginosa [21] = test: Antimicrobial activity against Pseudomonas aeruginosa PA14 PA5174 harboring mutation in putative beta-ketoacyl synthase by Etest method; outline: as §1
Pseudomonas aeruginosa [22] = test: Antimicrobial activity against Pseudomonas aeruginosa PA14 PA4748 harboring tpiA mutant gene by Etest method; outline: as §1
Pseudomonas aeruginosa [23] = test: Antimicrobial activity against Pseudomonas aeruginosa PA14 PA14_23430 harboring mutation in putative heparinase by Etest method; outline: as §2
Pseudomonas aeruginosa [24] = test: Antimicrobial activity against Pseudomonas aeruginosa PA14 PA3141 harboring wbpM mutant gene by Etest method; outline: as §2
Pseudomonas aeruginosa [25] = test: Antimicrobial activity against Pseudomonas aeruginosa PA14 PA0770 harboring rnc mutant gene by Etest method; outline: as §2
Pseudomonas aeruginosa [26] = test: Antimicrobial activity against Pseudomonas aeruginosa PA14 PA1011 harboring mutation in putative lipoprotein by Etest method; outline: as §2
Pseudomonas aeruginosa [27] = test: Antimicrobial activity against Pseudomonas aeruginosa PA14 PA4069 harboring mutation in putative dTDP-4-rhamnose reductase-related protein by Etest method; outline: as §1
Pseudomonas aeruginosa [28] = test: Antimicrobial activity against Pseudomonas aeruginosa PA14 PA4007 harboring proA mutant gene by Etest method; outline: as §1
Pseudomonas aeruginosa [29] = test: Antimicrobial activity against Pseudomonas aeruginosa PA14 PA3818 harboring suhB mutant gene by Etest method; outline: as §1
Pseudomonas aeruginosa [30] = test: Antimicrobial activity against Pseudomonas aeruginosa PA14 PA0401 harboring mutation in Noncatalytic dihydroorotase-like protein by Etest method; outline: as §2
Pseudomonas aeruginosa [31] = test: Antimicrobial activity against Pseudomonas aeruginosa PA14 PA14_59780 harboring rcsC mutant gene by Etest method; outline: as §2
Pseudomonas aeruginosa [32] = test: Antimicrobial activity against Pseudomonas aeruginosa PA14 PA3800 harboring mutation in conserved hypothetical protein by Etest method; outline: as §1
Pseudomonas aeruginosa [33] = test: Antimicrobial activity against Pseudomonas aeruginosa PA14 PA3589 harboring mutation in acetyl-coenzyme A (CoA) acetyltransferase (thiolase) by Etest method; outline: as §1
Pseudomonas aeruginosa [34] = test: Antimicrobial activity against Pseudomonas aeruginosa PA14 PA4393 harboring mutation in putative permease by Etest method; outline: as §1
Pseudomonas aeruginosa [35] = test: Antimicrobial activity against Pseudomonas aeruginosa PA14 PA14_06490 harboring mutation in hypothetical protein by Etest method; outline: as §2
Pseudomonas aeruginosa [36] = test: Antimicrobial activity against Pseudomonas aeruginosa PA14 PA2963 harboring mutation in putative aminodeoxychorismate lyase by Etest method; outline: as §2
Pseudomonas aeruginosa [37] = test: Antimicrobial activity against Pseudomonas aeruginosa PA14 PA3978 harboring mutation in hypothetical protein by Etest method; outline: as §1
Pseudomonas aeruginosa [38] = test: Antimicrobial activity against Pseudomonas aeruginosa PA14 PA2128 harboring cupA1 mutant gene by Etest method; outline: as §2
Pseudomonas aeruginosa [39] = test: Antimicrobial activity against Pseudomonas aeruginosa PA14 PA2621 harboring clpS mutant gene by Etest method; outline: as §2
Pseudomonas aeruginosa [40] = test: Antimicrobial activity against Pseudomonas aeruginosa PA14 PA0667 harboring mutation in putative metallopeptidase by Etest method; outline: as §2
Pseudomonas aeruginosa [41] = test: Antimicrobial activity against Pseudomonas aeruginosa PA14 PA0807 harboring ampDh3 mutant gene by Etest method; outline: as §2
Pseudomonas aeruginosa [42] = test: Antimicrobial activity against Pseudomonas aeruginosa PA14 PA0427 harboring oprM mutant gene by Etest method; outline: as §2
Pseudomonas aeruginosa [43] = test: Antimicrobial activity against Pseudomonas aeruginosa PA14 PA4946 harboring mutL mutant gene by Etest method; outline: as §1
Pseudomonas aeruginosa [44] = test: Antimicrobial activity against Pseudomonas aeruginosa PA14 PA0402 harboring pyrB mutant gene by Etest method; outline: as §2
Pseudomonas aeruginosa [45] = test: Antimicrobial activity against Pseudomonas aeruginosa PA14 PA2797 harboring mutation in putative anti-anti-sigma factor by Etest method; outline: as §2
Pseudomonas aeruginosa [46] = test: Antimicrobial activity against Pseudomonas aeruginosa PA14 PA4527 harboring pilC mutant gene by Etest method; outline: as §1
Pseudomonas aeruginosa [47] = test: Antimicrobial activity against Pseudomonas aeruginosa PA14 PA5038 harboring aroB mutant gene by Etest method; outline: as §1
Pseudomonas aeruginosa [48] = test: Antimicrobial activity against Pseudomonas aeruginosa PA14 PA0420 harboring bioA mutant gene by Etest method; outline: as §2

Compound `C[C@@H](O)[C@H]1C(=O)N2C(C(=O)O)=C(S[C@@H]3CN[C@H](C(=O)N(C)C)C3)[C@H](C)[C@H]12` [MEROPENEM] has an MIC (Pseudomonas aeruginosa [1]) of 0.125 µg/mL (≈ 0.326 µM), an MIC (Pseudomonas aeruginosa [2]) of 0.38 µg/mL (≈ 0.991 µM) and an MIC (Pseudomonas aeruginosa [3]) of 0.047 µg/mL (≈ 0.123 µM). The MIC (Pseudomonas aeruginosa [4]) was 0.125 µg/mL (≈ 0.326 µM), the MIC (Pseudomonas aeruginosa [5]) was 0.125 µg/mL (≈ 0.326 µM) and the MIC (Pseudomonas aeruginosa [6]) was 0.125 µg/mL (≈ 0.326 µM). The MIC (Pseudomonas aeruginosa [7]) was 0.125 µg/mL (≈ 0.326 µM), the MIC (Pseudomonas aeruginosa [8]) was 0.125 µg/mL (≈ 0.326 µM) and the MIC (Pseudomonas aeruginosa [9]) was 0.064 µg/mL (≈ 0.167 µM). It also gave an MIC (Pseudomonas aeruginosa [10]) of 0.094 µg/mL (≈ 0.245 µM), an MIC (Pseudomonas aeruginosa [11]) of 0.125 µg/mL (≈ 0.326 µM) and an MIC (Pseudomonas aeruginosa [12]) of 1 µg/mL (≈ 2.61 µM). The MIC (Pseudomonas aeruginosa [13]) was 0.125 µg/mL (≈ 0.326 µM), the MIC (Pseudomonas aeruginosa [14]) was 0.125 µg/mL (≈ 0.326 µM) and the MIC (Pseudomonas aeruginosa [15]) was 0.094 µg/mL (≈ 0.245 µM). For the same compound, the MIC (Pseudomonas aeruginosa [16]) was 0.047 µg/mL (≈ 0.123 µM), the MIC (Pseudomonas aeruginosa [17]) was 0.125 µg/mL (≈ 0.326 µM) and the MIC (Pseudomonas aeruginosa [18]) was 0.125 µg/mL (≈ 0.326 µM). The MIC (Pseudomonas aeruginosa [19]) was 0.094 µg/mL (≈ 0.245 µM), the MIC (Pseudomonas aeruginosa [20]) was 0.094 µg/mL (≈ 0.245 µM) and the MIC (Pseudomonas aeruginosa [21]) was 0.125 µg/mL (≈ 0.326 µM). The MIC (Pseudomonas aeruginosa [22]) was 0.25 µg/mL (≈ 0.652 µM), the MIC (Pseudomonas aeruginosa [23]) was 0.125 µg/mL (≈ 0.326 µM) and the MIC (Pseudomonas aeruginosa [24]) was 0.125 µg/mL (≈ 0.326 µM). It also gave an MIC (Pseudomonas aeruginosa [25]) of 0.047 µg/mL (≈ 0.123 µM), an MIC (Pseudomonas aeruginosa [26]) of 0.19 µg/mL (≈ 0.495 µM) and an MIC (Pseudomonas aeruginosa [27]) of 0.064 µg/mL (≈ 0.167 µM). For the same compound, the MIC (Pseudomonas aeruginosa [28]) was 0.125 µg/mL (≈ 0.326 µM), the MIC (Pseudomonas aeruginosa [29]) was 0.064 µg/mL (≈ 0.167 µM) and the MIC (Pseudomonas aeruginosa [30]) was 0.064 µg/mL (≈ 0.167 µM). It also gave an MIC (Pseudomonas aeruginosa [31]) of 0.125 µg/mL (≈ 0.326 µM), an MIC (Pseudomonas aeruginosa [32]) of 0.125 µg/mL (≈ 0.326 µM) and an MIC (Pseudomonas aeruginosa [33]) of 0.125 µg/mL (≈ 0.326 µM). It also gave an MIC (Pseudomonas aeruginosa [34]) of 0.19 µg/mL (≈ 0.495 µM), an MIC (Pseudomonas aeruginosa [35]) of 0.125 µg/mL (≈ 0.326 µM) and an MIC (Pseudomonas aeruginosa [36]) of 0.125 µg/mL (≈ 0.326 µM). It also gave an MIC (Pseudomonas aeruginosa [37]) of 0.125 µg/mL (≈ 0.326 µM), an MIC (Pseudomonas aeruginosa [38]) of 0.125 µg/mL (≈ 0.326 µM) and an MIC (Pseudomonas aeruginosa [39]) of 0.19 µg/mL (≈ 0.495 µM). For the same compound, the MIC (Pseudomonas aeruginosa [40]) was 0.19 µg/mL (≈ 0.495 µM), the MIC (Pseudomonas aeruginosa [41]) was 0.25 µg/mL (≈ 0.652 µM) and the MIC (Pseudomonas aeruginosa [42]) was 0.023 µg/mL (≈ 0.06 µM). The MIC (Pseudomonas aeruginosa [43]) was 0.094 µg/mL (≈ 0.245 µM), the MIC (Pseudomonas aeruginosa [44]) was 0.125 µg/mL (≈ 0.326 µM) and the MIC (Pseudomonas aeruginosa [45]) was 0.094 µg/mL (≈ 0.245 µM). It also gave an MIC (Pseudomonas aeruginosa [46]) of 0.125 µg/mL (≈ 0.326 µM), an MIC (Pseudomonas aeruginosa [47]) of 0.25 µg/mL (≈ 0.652 µM) and an MIC (Pseudomonas aeruginosa [48]) of 0.094 µg/mL (≈ 0.245 µM).
